From ChEMBL document CHEMBL3751671, “Synthesis and biological activity of diisothiocyanate-derived mercapturic acids” (Bioorg Med Chem Lett, 2016)

Columns and labels:
LoVo [1] = test: Antiproliferative activity against human LoVo cells assessed as reduction in cell viability after 72 hrs by SRB assay; type: functional, cell-based
Outline: (§1)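 Human colon adenocarcinoma LoVo cells and their doxorubicin-resistant subline LoVo/DX. Growth was read by sulforhodamine B (SRB) staining. IC50 values are means ± SD from at least three experiments, each in triplicate.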

[2] = Antiproliferative activity against human LoVo/DX cells assessed as reduction in cell viability after 72 hrs by SRB assay; type: functional, cell-based; outline: as §1
[3] = Potency index, ratio of IC50 for doxorubicin to IC50 for test compound against human LoVo/DX cells assessed as reduction in cell viability after 72 hrs by SRB assay; type: functional
Histone deacetylase = test: Inhibition of HDAC in human LoVo/DX cells using Boc-Lys(Ac)-AMC as substrate assessed as release of AMC pre-incubated for 15 mins followed by substrate addition measured after 3 hrs by indirect spectrofluorometric assay; type: cell-based
Outline: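 Crude enzyme was LoVo/DX cell lysate. HDAC activity was read by an indirect spectrofluorometric assay, and IC50 was determined on the lysate.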

BALB/3T3 = test: Cytotoxicity against mouse BALB/3T3 cells after 72 hrs by SRB assay; type: cell-based; settings: BALB/3T3, 72 h
Mus musculus [4] = test: Toxicity in Balb/c mouse assessed as changes in body weight at 900 umol/kg; type: organism-based; settings: in vivo
Outline: (§2)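 Preliminary in vivo toxicity study in Balb/c mice given high doses (900 µmol/kg b.w.). Toxicity was judged from body weight changes, blood morphology and blood biochemical analysis.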

Mus musculus [5] = test: Toxicity in Balb/c mouse assessed as changes in blood morphology at 900 umol/kg; type: organism-based; settings: in vivo; outline: as §2
Mus musculus [6] = test: Toxicity in Balb/c mouse assessed as changes in blood biochemical parameters at 900 umol/kg; type: organism-based; settings: in vivo; outline: as §2
LoVo [7] = test: Selectivity index, ratio of IC50 for mouse BALB/3T3 cells to IC50 for human LoVo cells; type: functional
[8] = Selectivity index, ratio of IC50 for mouse BALB/3T3 cells to IC50 for human LoVo/DX cells; type: functional
LoVo [9] = test: Selectivity index, ratio of IC50 for human LoVo/DX cells to IC50 for human LoVo cells; type: functional
[10] = Homo sapiens, LoVo, 72 h, read-out: IC50

| SMILES | IC50 (LoVo [1]; [10]) | IC50 (Histone deacetylase) | IC50 [2] | IC50 (BALB/3T3) | also measured |
| --- | --- | --- | --- | --- | --- |
| S=C=NCCCCN=C=S | 1.88 µM |  | 2.35 µM |  | Ratio IC50 [3]: 3 |
| S=C=NCCCN=C=S | 1.84 µM |  | 2.44 µM |  |  |
| COc1ccc(CNC(=S)SC[C@H](NC(C)=O)C(=O)O)cc1 | 3.7 µM | 2940 µM | 4.2 µM | 6.9 µM |  |
| Cc1ccc(N=C=S)cc1N=C=S | 35.2 µM |  | 47.3 µM |  |  |
| CC(=O)N[C@@H](CSC(=S)NCc1ccccc1)C(=O)O | 11.7 µM | 3440 µM | 16.8 µM | 23.4 µM |  |
| S=C=Nc1cccc(N=C=S)c1 | 46.4 µM |  | 55.7 µM |  |  |
| COc1ccc(CN=C=S)cc1 | 3.7 µM |  | 3.9 µM |  |  |
| CCCCCN=C=S [1-ISOTHIOCYANATOPENTANE] | 88.3 µM |  | 75.2 µM |  |  |
| CC(=O)N[C@@H](CS)C(=O)O [ACETYLCYSTEINE] |  | 3160 µM |  |  |  |
| S=C=NCc1ccccc1 [BENZYL ISOTHIOCYANATE] | 14.5 µM |  | 19.8 µM |  |  |
| S=C=Nc1ccc(N=C=S)cc1 [BITOSCANATE] | 9.41 µM |  | 11.6 µM |  |  |
| CCCCN=C=S [BUTYL ISOTHIOCYANATE] | 296 µM |  | 265 µM |  |  |
| COc1cccc2c1C(=O)c1c(O)c3c(c(O)c1C2=O)C[C@@](O)(C(=O)CO)C[C@@H]3O[C@H]1C[C@H](N)[C@H](O)[C@H](C)O1 [DOXORUBICIN] |  |  | 7.2 µM | 0.11 µM | Ratio IC50 (LoVo [9]): 48 |
| S=C=NCCc1ccccc1 [PHENETHYLISOTHIOCYANATE] |  |  | 9.8 µM |  |  |
| CCCN=C=S [PROPYL ISOTHIOCYANATE] | 181 µM |  | 177 µM |  |  |

Second part, led by results:

| IC50 (LoVo [1]; [10]) | IC50 (Histone deacetylase) | SMILES | IC50 [2] | IC50 (BALB/3T3) | also measured |
| --- | --- | --- | --- | --- | --- |
| 36.6 µM | 3200 µM | CCCCCNC(=S)SC[C@H](NC(C)=O)C(=O)O | 42.8 µM | 48.5 µM |  |
| 2.02 µM | 2330 µM | CC(=O)N[C@@H](CSC(=S)NCCCCNC(=S)SC[C@H](NC(C)=O)C(=O)O)C(=O)O | 4.84 µM | 5.54 µM | Activity (Mus musculus [4]): Non-toxic; Activity (Mus musculus [5]): Non-toxic; Activity (Mus musculus [6]): Non-toxic |
| 7.15 µM | 2190 µM | CC(=O)N[C@@H](CSC(=S)NCCCC(C)CNC(=S)SC[C@H](NC(C)=O)C(=O)O)C(=O)O (some centres not stated) | 6.6 µM | 7.99 µM |  |
| 23.5 µM | 290 µM | CC(=O)N[C@@H](CSC(=S)Nc1ccc(NC(=S)SC[C@H](NC(C)=O)C(=O)O)cc1)C(=O)O | 19.4 µM | 79.5 µM | Ratio IC50 (LoVo [7]): 3; Ratio IC50 [8]: 3 |
| 4.22 µM | 5960 µM | CC(=O)N[C@@H](CSC(=S)NCCCNC(=S)SC[C@H](NC(C)=O)C(=O)O)C(=O)O | 9.55 µM | 8.65 µM |  |
| 12.7 µM | 3450 µM | CC(=O)N[C@@H](CSC(=S)NCCc1ccccc1)C(=O)O | 7.7 µM | 25.3 µM |  |
| 2.59 µM | 4260 µM | CC(=O)N[C@@H](CSC(=S)NCCCOCCOCCOCCCNC(=S)SC[C@H](NC(C)=O)C(=O)O)C(=O)O | 7.93 µM | 7.15 µM |  |
|  | 1660 µM | CC(=O)N[C@@H](CSC(=S)NC1CCCCC1NC(=S)SC[C@H](NC(C)=O)C(=O)O)C(=O)O (some centres not stated) | 473 µM | 75.2 µM | IC50 (LoVo [1]; lovo): Not Active |
| > 25 µM | 970 µM | CC(=O)N[C@@H](CSC(=S)Nc1cccc(NC(=S)SC[C@H](NC(C)=O)C(=O)O)c1)C(=O)O | > 25 µM | > 100 µM |  |
| 151 µM |  | CCCNC(=S)SC[C@H](NC(C)=O)C(=O)O | 112 µM | 224 µM |  |
| 11.7 µM | 2680 µM | CC(=O)N[C@@H](CSC(=S)NCC1CCCC(CNC(=S)SC[C@H](NC(C)=O)C(=O)O)C1)C(=O)O (some centres not stated) | 12.8 µM | 5.88 µM | Ratio IC50 [8]: 0.5 |
| 20.5 µM | 450 µM | CC(=O)N[C@@H](CSC(=S)Nc1ccc(C)c(NC(=S)SC[C@H](NC(C)=O)C(=O)O)c1)C(=O)O | 22.4 µM | 54.7 µM | Ratio IC50 (LoVo [7]): 3; Ratio IC50 [8]: 3 |
| 4.62 µM | 4370 µM | CC(=O)N[C@@H](CSC(=S)NCCOCCOCCNC(=S)SC[C@H](NC(C)=O)C(=O)O)C(=O)O | 14.2 µM | 6.87 µM | Ratio IC50 [8]: 0.5 |
| 5.21 µM | 3740 µM | CC(=O)N[C@@H](CSC(=S)N[C@H]1CC[C@H](NC(=S)SC[C@H](NC(C)=O)C(=O)O)CC1)C(=O)O | 3.45 µM | 7.27 µM |  |
| 130 µM | 3460 µM | CCCCNC(=S)SC[C@H](NC(C)=O)C(=O)O | 134 µM | 206 µM |  |
